pIC50: −log10 of the molar value.

One assay concerns HT-29. Briefly: Concentration required to kill hypoxic HT-29 human colon carcinoma cells in vitro. The format is functional, cell-based. The essentials:
(§1)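 HT-29 cells tested simultaneously under oxic and hypoxic conditions in a 96-well SRB proliferation assay; TPZ internal control at front and back of assay (n = 2); 8-methyl-5-nitroquinoline second control confirming strict hypoxia. IC50 pooled from seven independent experiments as interexperimental means (mean ± SEM, n ≥ 2).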
`[O-][n+]1nc(NCCCCCCNc2c3ccccc3nc3ccccc23)[n+]([O-])c2ccccc21` had a negative-log IC50 (pIC50) of 7.80.
Take `CN(CCCNC(=O)c1cccc2nc3ccccc3nc12)CCCNc1n[n+]([O-])c2ccccc2[n+]1[O-]`: the negative-log IC50 (pIC50) is 6.92.
As for `CN(CCCNC(=O)c1cccc2ccc(-c3ccncc3)nc12)CCCNc1n[n+]([O-])c2ccccc2[n+]1[O-]`, the pIC50 was 6.96.
As to `Cc1cccc2cc3cccc(C(=O)NCCCN(C)CCCNc4n[n+]([O-])c5ccccc5[n+]4[O-])c3nc12`, the negative-log IC50 (pIC50) is 7.02.
The same measure, in the same setting: to `Nc1n[n+]([O-])c2ccccc2[n+]1[O-]` [TIRAPAZAMINE] belongs 5.21; to `CN(CCCNC(=O)c1cccc2cccnc12)CCCNc1n[n+]([O-])c2ccccc2[n+]1[O-]`, 6.23; to `Cc1cccc2nc3cccc(C(=O)NCCCN(C)CCCNc4n[n+]([O-])c5ccccc5[n+]4[O-])c3nc12`, 7.74.
Same read-out and setting: in the case of `O=C(NCCNCCNc1n[n+]([O-])c2ccccc2[n+]1[O-])c1cccc2cc3ccccc3nc12` it was 7.10.
Same read-out and setting: to `CN(CCNC(=O)c1cccc2cc3ccccc3nc12)CCNc1n[n+]([O-])c2ccccc2[n+]1[O-]` belongs 6.74.
`CN(CCCNC(=O)c1cccc2cc3ccccc3nc12)CCCNc1n[n+]([O-])c2ccccc2[n+]1[O-]` had a pIC50 of 7.37.
Still for that read-out and setting: in the case of `O=C(NCCCNCCCNc1n[n+]([O-])c2ccccc2[n+]1[O-])c1cccc2cc3ccccc3nc12` it was 7.19.
Same read-out and setting: to `O=C(NCCOCCNc1n[n+]([O-])c2ccccc2[n+]1[O-])c1cccc2cc3ccccc3nc12` belongs 5.24.

Tested on in the next assay: not listed separately
Briefly: Hypoxic cytotoxicity ratio was measured as IC50 aerobic/IC50 hypoxic. The format is functional. In short, it runs like this: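 HT-29 cells, SRB proliferation assay with each compound run simultaneously under aerobic and hypoxic conditions; intraexperimental ratio IC50(aerobic)/IC50(hypoxic).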
With `[O-][n+]1nc(NCCCCCCNc2c3ccccc3nc3ccccc23)[n+]([O-])c2ccccc21`, the Ratio is 39.7.
As for `CN(CCCNC(=O)c1cccc2nc3ccccc3nc12)CCCNc1n[n+]([O-])c2ccccc2[n+]1[O-]`, the Ratio was 4.9.
Regarding `CN(CCCNC(=O)c1cccc2ccc(-c3ccncc3)nc12)CCCNc1n[n+]([O-])c2ccccc2[n+]1[O-]`, the Ratio is reported as 107.
Turning to `Cc1cccc2cc3cccc(C(=O)NCCCN(C)CCCNc4n[n+]([O-])c5ccccc5[n+]4[O-])c3nc12`, the Ratio stood at 88.4.
Still for that read-out and setting: to `Nc1n[n+]([O-])c2ccccc2[n+]1[O-]` [TIRAPAZAMINE] belongs 62; to `CN(CCCNC(=O)c1cccc2cccnc12)CCCNc1n[n+]([O-])c2ccccc2[n+]1[O-]`, 61.2.
Same read-out and setting: in the case of `Cc1cccc2nc3cccc(C(=O)NCCCN(C)CCCNc4n[n+]([O-])c5ccccc5[n+]4[O-])c3nc12` it was 31; in that of `O=C(NCCNCCNc1n[n+]([O-])c2ccccc2[n+]1[O-])c1cccc2cc3ccccc3nc12`, 98.6; in that of `CN(CCNC(=O)c1cccc2cc3ccccc3nc12)CCNc1n[n+]([O-])c2ccccc2[n+]1[O-]`, 87.
Same read-out and setting: to `CN(CCCNC(=O)c1cccc2cc3ccccc3nc12)CCCNc1n[n+]([O-])c2ccccc2[n+]1[O-]` belongs 124; to `O=C(NCCCNCCCNc1n[n+]([O-])c2ccccc2[n+]1[O-])c1cccc2cc3ccccc3nc12`, 87.5.
`O=C(NCCOCCNc1n[n+]([O-])c2ccccc2[n+]1[O-])c1cccc2cc3ccccc3nc12`: the Ratio was found to be 12.8.

Another assay concerns HT-29. Briefly: Concentration required to kill aerobic HT-29 human colon carcinoma cells in vitro. The format is functional, cell-based. In short, it runs like this: as §1
Turning to `[O-][n+]1nc(NCCCCCCNc2c3ccccc3nc3ccccc23)[n+]([O-])c2ccccc21`, the pIC50 is 6.21.
Still for that read-out and setting: to `CN(CCCNC(=O)c1cccc2nc3ccccc3nc12)CCCNc1n[n+]([O-])c2ccccc2[n+]1[O-]` belongs 6.23; to `CN(CCCNC(=O)c1cccc2ccc(-c3ccncc3)nc12)CCCNc1n[n+]([O-])c2ccccc2[n+]1[O-]`, 4.92.
In turn, `Cc1cccc2cc3cccc(C(=O)NCCCN(C)CCCNc4n[n+]([O-])c5ccccc5[n+]4[O-])c3nc12` gave a pIC50 of 5.08.
On the same count and under the same terms, in the case of `Nc1n[n+]([O-])c2ccccc2[n+]1[O-]` [TIRAPAZAMINE] it was 3.41; in that of `CN(CCCNC(=O)c1cccc2cccnc12)CCCNc1n[n+]([O-])c2ccccc2[n+]1[O-]`, 4.44; in that of `Cc1cccc2nc3cccc(C(=O)NCCCN(C)CCCNc4n[n+]([O-])c5ccccc5[n+]4[O-])c3nc12`, 6.25.
For `O=C(NCCNCCNc1n[n+]([O-])c2ccccc2[n+]1[O-])c1cccc2cc3ccccc3nc12`, the pIC50 is 5.11.
Take `CN(CCNC(=O)c1cccc2cc3ccccc3nc12)CCNc1n[n+]([O-])c2ccccc2[n+]1[O-]`: the negative-log IC50 (pIC50) is 4.80.
Same read-out and setting: in the case of `CN(CCCNC(=O)c1cccc2cc3ccccc3nc12)CCCNc1n[n+]([O-])c2ccccc2[n+]1[O-]` it was 5.27; in that of `O=C(NCCCNCCCNc1n[n+]([O-])c2ccccc2[n+]1[O-])c1cccc2cc3ccccc3nc12`, 5.24; in that of `O=C(NCCOCCNc1n[n+]([O-])c2ccccc2[n+]1[O-])c1cccc2cc3ccccc3nc12`, 4.14.

Tested on in the next assay: not listed separately
The experiment in a line: Hypoxic cytotoxicity ratio was measured as C10 aerobic/C10 hypoxic. Type of assay: functional. The essentials:
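Mouse SCCVII cells, 1 h drug exposure under aerobic and hypoxic conditions in the same experiment, clonogenic survival; intraexperimental ratio C10(aerobic)/C10(hypoxic), C10 being the concentration giving 10% plating efficiency of controls.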
`[O-][n+]1nc(NCCCCCCNc2c3ccccc3nc3ccccc23)[n+]([O-])c2ccccc21`: the Ratio was 15.7.
On the same count and under the same terms, to `CN(CCCNC(=O)c1cccc2nc3ccccc3nc12)CCCNc1n[n+]([O-])c2ccccc2[n+]1[O-]` belongs 8.8; to `CN(CCCNC(=O)c1cccc2ccc(-c3ccncc3)nc12)CCCNc1n[n+]([O-])c2ccccc2[n+]1[O-]`, 7.8; to `Cc1cccc2cc3cccc(C(=O)NCCCN(C)CCCNc4n[n+]([O-])c5ccccc5[n+]4[O-])c3nc12`, more than 167.
Still for that read-out and setting: in the case of `Nc1n[n+]([O-])c2ccccc2[n+]1[O-]` [TIRAPAZAMINE] it was 258.
Same read-out and setting: in the case of `CN(CCCNC(=O)c1cccc2cccnc12)CCCNc1n[n+]([O-])c2ccccc2[n+]1[O-]` it was 13.9; in that of `Cc1cccc2nc3cccc(C(=O)NCCCN(C)CCCNc4n[n+]([O-])c5ccccc5[n+]4[O-])c3nc12`, 21.1; in that of `O=C(NCCNCCNc1n[n+]([O-])c2ccccc2[n+]1[O-])c1cccc2cc3ccccc3nc12`, 48.2.
As to `CN(CCNC(=O)c1cccc2cc3ccccc3nc12)CCNc1n[n+]([O-])c2ccccc2[n+]1[O-]`, the Ratio is reported as 431.
On the same count and under the same terms, to `CN(CCCNC(=O)c1cccc2cc3ccccc3nc12)CCCNc1n[n+]([O-])c2ccccc2[n+]1[O-]` belongs 51.5; to `O=C(NCCCNCCCNc1n[n+]([O-])c2ccccc2[n+]1[O-])c1cccc2cc3ccccc3nc12`, 12.5; to `O=C(NCCOCCNc1n[n+]([O-])c2ccccc2[n+]1[O-])c1cccc2cc3ccccc3nc12`, 50.8.

In the next assay the test system is SCC-7. The experiment in a line: Concentration required to kill hypoxic mouse SCCVII cells in vitro. Type of assay: functional. In short, it runs like this:
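Mouse SCCVII tumour cells exposed to drug for 1 h under hypoxic (anoxic) conditions; clonogenic survival; C10 = concentration reducing plating efficiency to 10% of controls. Values corrected for interexperimental variation in hypoxia using TPZ internal standard: C10(calc) = C10(meas) × [C10(TPZ,mean)/C10(TPZ,meas)].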
`[O-][n+]1nc(NCCCCCCNc2c3ccccc3nc3ccccc23)[n+]([O-])c2ccccc21` returned a C10 of 0.61 µM.
On the same count and under the same terms, to `CN(CCCNC(=O)c1cccc2nc3ccccc3nc12)CCCNc1n[n+]([O-])c2ccccc2[n+]1[O-]` belongs 1.07 µM; to `CN(CCCNC(=O)c1cccc2ccc(-c3ccncc3)nc12)CCCNc1n[n+]([O-])c2ccccc2[n+]1[O-]`, 1.79 µM; to `Cc1cccc2cc3cccc(C(=O)NCCCN(C)CCCNc4n[n+]([O-])c5ccccc5[n+]4[O-])c3nc12`, 0.18 µM.
Regarding `Nc1n[n+]([O-])c2ccccc2[n+]1[O-]` [TIRAPAZAMINE], the C10 was 10.2 µM.
Turning to `CN(CCCNC(=O)c1cccc2cccnc12)CCCNc1n[n+]([O-])c2ccccc2[n+]1[O-]`, the C10 was found to be 6.5 µM.
In the case of `Cc1cccc2nc3cccc(C(=O)NCCCN(C)CCCNc4n[n+]([O-])c5ccccc5[n+]4[O-])c3nc12`, the C10 was found to be 0.35 µM.
The same measure, in the same setting: in the case of `O=C(NCCNCCNc1n[n+]([O-])c2ccccc2[n+]1[O-])c1cccc2cc3ccccc3nc12` it was 1.16 µM.
`CN(CCNC(=O)c1cccc2cc3ccccc3nc12)CCNc1n[n+]([O-])c2ccccc2[n+]1[O-]` gave a C10 of 0.93 µM.
`CN(CCCNC(=O)c1cccc2cc3ccccc3nc12)CCCNc1n[n+]([O-])c2ccccc2[n+]1[O-]` gave a C10 of 0.82 µM.
The molecule `O=C(NCCCNCCCNc1n[n+]([O-])c2ccccc2[n+]1[O-])c1cccc2cc3ccccc3nc12` had a C10 of 0.51 µM.
Same read-out and setting: in the case of `O=C(NCCOCCNc1n[n+]([O-])c2ccccc2[n+]1[O-])c1cccc2cc3ccccc3nc12` it was 12.4 µM.

A further assay relates to SCC-7. The experiment in a line: Concentration required to kill aerobic mouse SCCVII cells in vitro. Type of assay: functional. In short, it runs like this: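 Mouse SCCVII tumour cells exposed to drug for 1 h under aerobic conditions; clonogenic survival read-out; C10 = concentration reducing plating efficiency to 10% of controls (one-log kill).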
`[O-][n+]1nc(NCCCCCCNc2c3ccccc3nc3ccccc23)[n+]([O-])c2ccccc21`: the C10 turned out to be 9.6 µM.
In the case of `CN(CCCNC(=O)c1cccc2nc3ccccc3nc12)CCCNc1n[n+]([O-])c2ccccc2[n+]1[O-]`, the C10 is 9.4 µM.
Same read-out and setting: to `CN(CCCNC(=O)c1cccc2ccc(-c3ccncc3)nc12)CCCNc1n[n+]([O-])c2ccccc2[n+]1[O-]` belongs 14 µM; to `Cc1cccc2cc3cccc(C(=O)NCCCN(C)CCCNc4n[n+]([O-])c5ccccc5[n+]4[O-])c3nc12`, more than 30 µM.
Still for that read-out and setting: to `Nc1n[n+]([O-])c2ccccc2[n+]1[O-]` [TIRAPAZAMINE] belongs 2644 µM; to `CN(CCCNC(=O)c1cccc2cccnc12)CCCNc1n[n+]([O-])c2ccccc2[n+]1[O-]`, 90 µM.
On the same count and under the same terms, in the case of `Cc1cccc2nc3cccc(C(=O)NCCCN(C)CCCNc4n[n+]([O-])c5ccccc5[n+]4[O-])c3nc12` it was 7.4 µM.
Molecule `O=C(NCCNCCNc1n[n+]([O-])c2ccccc2[n+]1[O-])c1cccc2cc3ccccc3nc12` returned a C10 of 56 µM.
`CN(CCNC(=O)c1cccc2cc3ccccc3nc12)CCNc1n[n+]([O-])c2ccccc2[n+]1[O-]` came in with a C10 of 400 µM.
`CN(CCCNC(=O)c1cccc2cc3ccccc3nc12)CCCNc1n[n+]([O-])c2ccccc2[n+]1[O-]` yielded a C10 of 42 µM.
In the case of `O=C(NCCCNCCCNc1n[n+]([O-])c2ccccc2[n+]1[O-])c1cccc2cc3ccccc3nc12`, the C10 was found to be 6.4 µM.
On to `O=C(NCCOCCNc1n[n+]([O-])c2ccccc2[n+]1[O-])c1cccc2cc3ccccc3nc12`, for which the C10 amounted to 630 µM.

The pIC50 is the negative decadic logarithm of the IC50, by convention in mol/L. Read a low pIC50 as a high IC50.

Values taken from ChEMBL document CHEMBL1148387, “DNA-targeted 1,2,4-benzotriazine 1,4-dioxides: potent analogues of the hypoxia-selective cytotoxin tirapazamine” (J Med Chem, 2004).
